Assay results from different studies.
Read-out: enzyme activity
Mode: inhibitor
PDGFRA D842V: Platelet-derived growth factor receptor alpha (PDGFRA, Homo sapiens, UniProt P16234, D842V)
PDGFRA: Platelet-derived growth factor receptor alpha (PDGFRA, Homo sapiens, UniProt P16234)

Compound | target | method | concentration | inhibition [%]
COc1cc2ncnc(Nc3ccc(Oc4ccccc4)cc3C)c2cc1OC | PDGFRA D842V |  | 1 µM | -1
COc1cc2nccc(Oc3ccc(NC(=O)c4c5n(n(-c6ccc(F)cc6)c4=O)CCCC5)cc3)c2cc1OC | PDGFRA |  | 0.1 µM | 30
CNC(=O)c1cc2c(Oc3ccc(NC(=O)C4(C(=O)Nc5ccc(F)cc5)CC4)cc3)ccnc2cc1OC | PDGFRA D842V | radiometric | 1 µM | 73
COc1cc2ncnc(Nc3ccc(Oc4ccccc4)c(C)c3C)c2cc1OC | PDGFRA |  | 1 µM | 6
COc1cc(-c2cc(-c3ccc(N4CCNCC4)cc3)cnc2N)cc(OC)c1OC | PDGFRA D842V |  | 0.1 µM | 54
O=C(CSc1nc2nccnc2c(=O)n1CCc1ccccc1)Nc1nccs1 | PDGFRA |  | 10 µM | 16
CC/C(=N\NC(=O)NCc1cccc(O)c1)c1ccc(O)c(C)c1O | PDGFRA |  | 0.1 µM | 6.7
CNCc1ccc(-c2cc(-c3nc(-c4ccc(S(=O)(=O)C(C)C)cc4)cnc3N)on2)cc1 | PDGFRA |  | 0.4 µM | 0
CNC(=O)c1cc(Oc2ccc(NC(=O)Nc3ccc(Cl)c(C(F)(F)F)c3)cc2)ccn1 | Platelet-derived growth factor receptor alpha (PDGFRA, Homo sapiens, UniProt P16234, V561D) |  | 0.3 µM | 99
CN1CC(Oc2cnc(C#N)cc2-c2ccn3nc(NC(=O)C4CC4)cc3c2)C1 | PDGFRA |  | 1 µM | 4
